Data taken from ChEMBL document CHEMBL1152239, “Development of mitochondria-targeted derivatives of resveratrol” (Bioorg Med Chem Lett, 2008).
The source made the active and inactive calls. The calls are words filed in the database; no cut-off is given here.

Experiments:
HCT-116 = assay: Drug uptake in human HCT116 cells at 10 uM after 25 mins by fluorescence microscopic method; format: ADME, cell-based; conditions: hct-116, 25 min
Summary of the method: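 Cultured HCT116 cells were imaged by fluorescence microscopy with excitation at 340 nm, just before compound addition and 25 min after it. Protonophore FCCP was then added and cells were imaged again 10 min later to check that the signal depends on membrane potential.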

[1] = Solubility in water; format: physicochemical
MEF [2] = assay: Cytotoxicity against slow-growing MEF at 5 uM by tetrazolium salt reduction assay; format: cell-based; conditions: mouse
Summary of the method: (§1)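 MTT (tetrazolium salt reduction) read-out after cells grew for 3 days with the compound present, tested at 1 and 5 µM. Cell lines were C-26 mouse colon tumor cells and fast- and slow-growing non-tumoral mouse embryonic fibroblasts. Each measurement was run in quadruplicate and reported as average ± s.d.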

C26 = assay: Cytotoxicity against mouse C26 cells at 5 uM by tetrazolium salt reduction assay; format: functional, cell-based; summary of the method: as §1
[3] = Drug uptake in rat liver mitochondria at 0.5 uM measured by TPP+ sensitive electrode; format: ADME; conditions: in vitro
MEF [4] = assay: Cytotoxicity against fast-growing MEF at 5 uM by tetrazolium salt reduction assay; format: functional, cell-based; conditions: Mus musculus; summary of the method: as §1

Row | Activity (HCT-116) | solubility [1] [µM] | Activity [3] | SMILES | Activity (MEF [2]) | Activity (C26) | Activity (MEF [4])
1 | Active | 97 | Active | CC(=O)Oc1cc(/C=C/c2ccc(OCCCC[P+](c3ccccc3)(c3ccccc3)c3ccccc3)cc2)cc(OC(C)=O)c1.[I-] | Not Active | Active | Active
2 | Active | 31.2 |  | Oc1cc(O)cc(/C=C/c2ccc(OCCCC[P+](c3ccccc3)(c3ccccc3)c3ccccc3)cc2)c1.[I-] | Not Active | Active | Active
